# Source: PubChem BioAssay AID1217 (Sanford-Burnham Center for Chemical Genomics, 2008)
# Screen size: about 190,000 compounds; about 1,300 (0.68%) were called active. This is one part of a sample in which actives are shown more often than they occur. Unmarked numbers belong to inactive results.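 How the source made its calls: active means primary screen inhibition at 20 µM above a set limit (cut at about 50% in these data); inactive means the rest.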
# Tested on: diaphorase (Clostridium kluyveri)
# Assay: diaphorase inhibitors and chemical oxidizers, primary screen, counter-screen for diaphorase-coupled primary assays, biochemical, uHTS, resorufin fluorescence (AID 1217);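 further: plate controls were DMSO with full reaction for no effect and wells lacking NADH for full effect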
# Details: diaphorase resazurin-to-resorufin fluorescence, NADH, 16 min; at 20 µM; stronger effect = higher value; bacterial (C. kluyveri) enzyme, not human
# How it was run: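 Benchmarks: positive control wells lacking NADH, neutral wells with DMSO only. System: bacterial diaphorase enzyme (C. kluyveri). Input: 0.14 U/mL diaphorase, enzyme working solution. Detection: resorufin fluorescence, excitation 544 nm, emission 590 nm. Times: 16-min room-temperature incubation before reading.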
row,Structure (SMILES),inhibition
1,Cc1ccc(NC(=O)c2sccc2C)cc1[N+](=O)[O-],12.8%
2,COc1ccccc1C1=Nc2cccc3cccc(c23)N1,63.5% (active)
3,CCCCCC(=O)NC(=S)NNC(=O)c1ccc([N+](=O)[O-])cc1,54.7% (active)
4,COc1ccc(C=Nc2cccc3ncccc23)cc1,39.7%
5,c1cnn(-c2cc(N3CCOCC3)ncn2)c1,15.6%
6,CCN(C(=O)COC(=O)c1ccc(COc2ccc3c(C)cc(=O)oc3c2)cc1)C1CCS(=O)(=O)C1 (stereo unspecified),0.7%
7,COc1ccc(CN2CCC(c3nc4ccc(Cl)cc4[nH]3)CC2)cc1,2.5%
8,Cc1coc(C)c1C(=O)CC1(O)C(=O)N(C)c2ccc(Cl)cc21 (stereo unspecified),51.4% (active)
9,Cc1cccc(Oc2c([N+](=O)[O-])c(=O)n(C)c3ccccc23)c1,94.1% (active)
10,Cc1cccc(NC(=S)NCCc2ccc(F)cc2)c1C,1.1%
11,O=C(Cn1nnc(-c2ccccc2)n1)NCc1ccc2c(c1)OCO2,-5.8%
12,CC(=O)Nc1ccc(NC(=O)c2sc3nc4c(c(-c5ccc(C)cc5)c3c2N)CCC4)cc1,51.1% (active)
13,Cc1cc(OCC(=O)NC2CCN(C)CC2)ccc1[N+](=O)[O-],3.6%
14,COc1cccc(CC2(CO)CCCN(Cc3nc(-c4cccs4)oc3C)C2)c1 (stereo unspecified),17.2%
15,COCCCNC(=O)Cn1c(=O)n(Cc2ccccc2Cl)c(=O)c2cc(OC)c(OC)cc21,9.4%
16,Cc1ccc(-c2n[nH]c(=S)n2/N=C/c2cc3c(cc2[N+](=O)[O-])OCO3)cc1,69.3% (active)
17,COc1ccc(NS(=O)(=O)c2cc(NC(=O)CC(=O)c3ccc([N+](=O)[O-])cc3)ccc2C)cc1,-19.9%
18,Cc1ccc(/C=N\n2c(-c3ccccc3)n[nH]c2=S)s1,19.9%
19,Cc1cc(C(=O)N/N=C/c2ccc(N3CCOCC3)cc2)c(C)o1,-7.7%
20,Cc1[nH]n(-c2ccc(Cl)cc2)c(=O)c1/C=N/n1c(C)nc2ccccc2c1=O,-6.7%
21,COc1ccc(C(=O)Nc2cccnc2)cc1C(=O)Nc1cccnc1,-17.7%

row,Structure (SMILES),inhibition
1,COC(=O)c1ccc(CSc2nc3ccccc3c(=O)n2-c2cccc(OC)c2)o1,39.9%
2,CCSC1=NCCN1S(=O)(=O)c1ccc(F)cc1,-9.8%
3,Cc1ccc(NS(=O)(=O)c2ccc(C)c(NC(=O)COc3ccc4ccccc4c3)c2)c(C)c1,30.9%
4,Cc1cccc(OP(=O)(Nc2c(C)n(C)n(-c3ccccc3)c2=O)Oc2cccc(C)c2)c1,14.1%
5,CCN(CC)c1ccc2cc(C(=O)O)c(=O)oc2c1,11.2%
6,COc1ccc(NC(=O)Nc2ccc3nsnc3c2)cc1,15.1%
7,OC(COc1ccc(CN2CCSCC2)cc1)CN1CCCCC1 (stereo unspecified),6.8%
8,Cc1cccc(N2CCC(NCc3c(C(=O)N4CCCCC4)nc4c(C)cccn34)CC2)c1,-5.4%
9,C=CCOc1c(CNn2cn[nH]c2=S)cccc1OC,39.3%
10,O=C(/C=C/c1ccc(F)cc1)NCCNC(=O)/C=C/c1ccc(F)cc1,3.6%
11,CCc1ccc(N(CC(=O)Nc2sc3c(c2C(=O)OC)CCCC3)S(C)(=O)=O)cc1,28.6%
12,O=[N+]([O-])c1cccc(-c2nnc3c4ccccc4c4ccccc4n23)c1,3.7%
13,Cc1ccc(C)c(-n2cc(CN3CCN(C(=O)c4ncn[nH]4)CC3)c(-c3ccccc3)n2)c1,13.7%
14,Cc1nc(-c2ccccc2)cn2c1nc1ccccc12,16%
15,Cc1nn(C)cc1C(=O)Nc1ccccc1Br,13.9%
16,O=C(/C=C/c1ccc(F)cc1)NC(=S)NNC(=O)c1cccnc1,67.6% (active)
17,CCc1ccc(C2C(C#N)=C(N)Oc3n[nH]c(CC(=O)OC)c32)cc1 (stereo unspecified),4%
18,CC(C)CCN1CCN(Cc2cn[nH]c2C2CCCCC2)CC1CCO (stereo unspecified),8.8%
19,CC1=C/C(=N\OS(=O)(=O)c2ccccc2)C=CC1=O,71.4% (active)
20,COc1ccc(OC)c2[nH]c(=O)c(CCNC(=O)C(C)(C)C)cc12,2.9%
21,COc1ccc(/C=C(\NC(=O)c2ccc(OC)c(OC)c2)C(=O)NCCc2c[nH]c3ccccc23)cc1,13.6%

row,Structure (SMILES),inhibition
1,Oc1ccc(/C=N/Nc2ccc(C(F)(F)F)cn2)cc1O,53.7% (active)
2,Cn1cnnc1SCc1nnc(-c2ccccc2Br)o1,4.8%
3,NC(=O)Cc1ccc2sc(-c3ccccc3)nc2c1,12.5%
4,CCCCN(C)C(=O)c1ccc2c(c1)N(CC)C(=O)c1ccccc1S2(=O)=O,4.6%
5,Cc1cc(C)cc(OCc2nnc(SCC(=O)Nc3ccccc3)o2)c1,8.2%
6,Cc1ccc(SCC(=O)c2sc(-c3ccccc3)nc2C)cc1,20.1%
7,O=C(COC(=O)c1ccccc1SCC(=O)NC1CCCCC1)NC1CCCCC1,3.2%
8,COc1ccc(CCn2c(=N)c(C(=O)NCc3ccco3)cc3c(=O)n4cccc(C)c4nc32)cc1,8.1%
9,N#C/C=C(/c1ccc(F)cc1)N1CCOCC1,20.9%
10,Cn1ncc2c(NNC(=O)Cc3cccc4ccccc34)ncnc21,8.6%
11,CC1CC1C(=O)OCC(=O)c1c(N)n(C)c(=O)n(C)c1=O (stereo unspecified),-19.7%
12,CC(C)CC(=O)NC(=S)NNC(=O)c1cccc([N+](=O)[O-])c1,58.7% (active)
13,CC1=CC(C)(C)N(C(=O)CSc2nnc(-c3ccccc3)o2)c2ccc(C)cc21,6.9%
14,COc1ccc(NC(=O)Nc2ccc3nc(C)c(C)nc3c2)cc1,13.6%
15,O=S(=O)(Nc1ccc2cn[nH]c2c1)c1ccccc1,6.9%
16,C/C(=N\N1CCN(Cc2ccc(C)cc2)CC1)c1ccco1,3.3%
17,CCn1c(=O)cc(O)c2ccccc21,8.6%
18,O=C(CSc1ncn[nH]1)Nc1ccnc2ccccc12,-2.2%
19,Cc1cc(C)c(C#N)c(SCc2[nH]nc3c2C(c2ccccc2)C(C#N)=C(N)O3)n1 (stereo unspecified),53% (active)
